# Compound activity as filed in PubChem.
# Hits are enriched below; roughly 2.9% of the tested compounds scored in any of these assays.
# HTRA1 inh = inhibitors of human serine peptidase HTRA1 | recombinant HTRA1, FP-rhodamine activity-based probe, fluorescence polarization | inhibition, % at 5.96 µM | 340,000 compounds, 0.5% hits | AID 504803; in the data active = inhibition above about 36%;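 also: 0% = enzyme with DMSO and 100% = wells lacking enzyme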
# PRMT1 inh = inhibitors of human PRMT1 | 370,000 compounds, 1.3% hits | recombinant PRMT1, activity-based probe fluorescence polarization | Q99873 | inhibition, % at 2.79 µM | AID 652257;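 active = inhibition above about 21% made by adding two undisclosed values, limit read from the data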
# ATG4B inh = ATG4B (human) cysteine protease inhibition | ATG4B cleavage of LC3-PLA2, NBD-HPC fluorescence, 1 h | inhibition, % at 8.33 µM | 340,000 compounds, 0.51% hits | AID 504462; in the data active = inhibition above about 40%
# Target sequence (Q9Y4P1 whole entry, looked up): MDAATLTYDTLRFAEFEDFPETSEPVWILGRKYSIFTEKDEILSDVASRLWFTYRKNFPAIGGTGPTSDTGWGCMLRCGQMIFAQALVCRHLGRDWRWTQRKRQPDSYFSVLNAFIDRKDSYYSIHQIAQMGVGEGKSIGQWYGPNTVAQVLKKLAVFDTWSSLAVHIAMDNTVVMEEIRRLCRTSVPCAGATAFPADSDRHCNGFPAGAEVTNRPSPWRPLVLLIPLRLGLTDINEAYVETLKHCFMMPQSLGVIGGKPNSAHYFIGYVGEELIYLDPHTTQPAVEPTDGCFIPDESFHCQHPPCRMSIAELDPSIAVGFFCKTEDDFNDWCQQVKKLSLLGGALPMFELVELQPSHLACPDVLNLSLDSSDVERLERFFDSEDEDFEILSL
# SIAE inh = inhibitors of human sialic acid acetylesterase SIAE. Q9HAT2. SIAE FP-Rh probe binding, fluorescence polarization. inhibition, % at 9.66 µM. 370,000 compounds, 0.69% hits;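 active = inhibition above a cutoff: mean of compounds within the control limits plus 3 SD of those, cut at about 17% in these data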;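 also: 0% = plate median of compound wells and 100% = probe without SIAE protein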
# ABHD4 inh = ABHD4 (mouse) inhibition, primary FP screen; purified mABHD4, FP-Rh probe fluorescence polarization; 370,000 compounds, 0.54% hits; AID 720543; Q8VD66; inhibition, % at 8.92 µM;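 active = inhibition exceeding the mean over every tested compound plus 3 SD, cut at about 30% in these data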;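 also: 0% = plate median of compound wells and 100% = S159A mutant with DMSO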
#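 system = mouse ABHD4 enzyme, wild type | medium = HEPES pH 7.0, NaCl, Pluronic buffer | also added = FP-Rh probe | incubation = Enzyme–compound pre-incubation 45 min, then probe 60 min, both 25 °C | technique = fluorescence polarization, excitation 525 nm, emission 598 nm, BODIPY TMR filters | controls = S159A mutant high control, sample median low control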
# TCR-CD3 inh = blocks the human TCR-CD3 interaction | 360,000 compounds, 0.37% hits | inhibition, % at 9.4 µM | TAMRA-labeled TCR probe fluorescence, biochemical; in the data active = inhibition above about 19%;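 also: recombinant mutant TCR 2C K166C tagged with TAMRA read by polarization; 0% = receptor in buffer alone and 100% = receptor with positive control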
# ABHD4 confirm = confirmation of mouse ABHD4 inhibitors | shares compounds with ABHD4 inh | purified mABHD4, FP-Rh probe fluorescence polarization | inhibition, % at 8.92 µM | 1,800 compounds, 55% hits;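 active = mean inhibition across replicates above the hit cutoff set in the primary screen, cut at about 30% in these data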;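 also: 0% = wild-type ABHD4 with DMSO and 100% = catalytically dead S159A mutant with DMSO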
# * marks the source's active call; other numbers are inactive results; x = no result shown.
SMILES,HTRA1 inh,PRMT1 inh,ATG4B inh,SIAE inh,ABHD4 inh,TCR-CD3 inh,ABHD4 confirm
S=C(NCc1ccccc1)Nc1ccc(Cl)cc1,-13.4,-3.7,26.6,5.4,-4.4,3.7,x
O=C(NNc1ccccn1)C(=O)NNS(=O)(=O)c1ccc(F)cc1,2.4,-2.1,-3.8,7.2,35.6*,4.3,29.9*
O=C(Oc1ccc(C(=S)N2CCOCC2)cc1)c1ccc(Br)cc1,5.0,0.0,-4.7,3.6,-0.1,3.3,x
COc1cccc(Cn2cc(COC(=O)NCCc3ccccc3)nn2)c1,x,-1.7,x,-2.5,1.1,x,x
CC1Oc2ccccc2C=C1/C=N/Nc1ccc(C(=O)O)cc1 (configuration not stated),-2.2,10.1,1.5,1.9,31.8*,-5.5,31.5*
Cc1ccc2c(c1)c(N=Nc1cccc(C(=O)O)c1)c(O)n2C,-1.0,3.1,-2.2,-4.3,30.7*,0.8,45.0*
N=C(N)SCc1cn(-c2ccccc2)nc1-c1ccc(Br)cc1,-68.1,0.3,27.4,-2.5,36.0*,3.7,60.4*
Cc1cc(C)c(NC(=O)Nc2ccc3c(c2)OCO3)c(C)c1,-2.4,-2.0,8.6,-5.4,0.4,9.0,x
O=C(Nc1cc([N+](=O)[O-])ccc1O)c1ccc2c(c1)C(=O)N(Cc1ccco1)C2=O,4.3,7.8,2.0,2.0,38.0*,13.3,50.8*
COc1ccc(COC[C@H](C)N2C[C@@H](C)[C@H](CN(C)S(=O)(=O)c3ccc(F)cc3)OCCCC[C@H](C)Oc3ccc(NC(=O)Nc4ccccc4)cc3C2=O)cc1,x,7.2,x,-9.3,-39.1,x,x
O=C(NNc1ccccn1)C(=O)NNS(=O)(=O)c1ccc(Cl)cc1,6.0,-1.4,-6.1,-1.9,58.2*,2.5,54.7*
COc1ccc2c(c1)sc(N)[n+]2Cc1cc(C)cc2cccnc12,-0.7,1.6,-9.7,-8.2,2.4,-1.0,x
CC(=O)Nc1ccc(-c2cn3ccsc3n2)cc1,-2.4,1.9,-8.4,1.7,-1.2,-1.1,x
Clc1ccc(-c2cnc3cccnn23)cc1,x,-1.2,x,1.7,0.5,-1.0,x
CC(=O)N1CCN(S(=O)(=O)c2ccc3c(c2)oc(=O)n3C)CC1,x,-2.7,x,7.9,-3.6,x,x
COc1ccc(CNC(=S)NC2CCCCC2)cc1,-3.2,2.2,0.3,0.8,-2.9,1.1,x
CCOc1cc(/C=C(/C#N)c2nc3ccccc3[nH]2)ccc1Oc1ccc([N+](=O)[O-])cn1,-8.1,-5.3,6.6,-29.6,-1.6,0.9,x
Cc1c(Cc2ccccc2)c(=O)oc2c(O)c(O)ccc12,x,6.7,22.6,-9.6,35.4*,7.7,88.8*
CCC(C(=O)OCc1csc(CC(=O)Nc2ccccc2C)n1)c1ccccc1 (configuration not stated),-13.7,-2.3,-1.2,-4.2,29.5*,-1.5,17.3
CCOC(=O)CNC(=O)CSc1nc2ccccc2c(=O)n1-c1ccc(Cl)cc1,x,0.2,x,-2.0,-3.5,x,x
C=CCN1C(=O)[C@@H](CC(=O)N2CCCCC2)[C@]2(C(=O)OC)CCCCC=C12,x,-2.6,x,6.5,6.8,x,x
O=C(NN1C(=O)/C(=C/c2ccc(O)c(O)c2)SC1=S)c1ccccc1,-56.3,20.6,8.8,-97.5,-41.8,-64.9,x
COc1ccc(-c2nc(N/N=C(\C)c3ccc(O)cc3)c3ccccc3n2)cc1,-21.5,7.2,-15.2,-0.4,32.3*,-8.2,0.4
CCOc1ccc(C(=O)Nc2nc3ccccc3[nH]2)cc1OCC,-3.3,0.0,-1.1,-1.4,35.4*,-4.2,40.2*
COC(=O)c1ccc(C2N=C(c3cccs3)CC(c3ccccc3O)N2)cc1 (configuration not stated),-14.8,6.9,-13.2,3.3,36.2*,-1.7,-9.4
SMILES,HTRA1 inh,PRMT1 inh,ATG4B inh,SIAE inh,ABHD4 inh,TCR-CD3 inh,ABHD4 confirm
CC(C)C[C@H]1C(=O)N2CCC[C@H]2[C@]2(O)O[C@](NC(=O)C3C=C4c5cccc6[nH]c(Br)c(c56)C[C@H]4N(C)C3)(C(C)C)C(=O)N12 (some centres not stated),-8.4,15.4,-14.1,11.6,25.1,2.9,x
O=C(CN1C(=O)CCSc2ccccc21)Nc1ccc(Cl)cc1,x,1.3,x,0.2,2.2,x,x
CCn1cc(C(=O)OCC(=O)Nc2ccccc2OC(F)F)c(=O)c2ccc(C)nc21,2.5,0.5,-1.8,0.3,0.6,3.1,x
COc1cc(C(=O)OCc2csc(CC(=O)Nc3ccccc3C)n2)ccc1OCC(C)C,-24.9,1.7,2.6,1.9,42.9*,-5.5,14.4
CCN(Cc1ccccc1)C(=O)COC(=O)c1cc(S(=O)(=O)Nc2ccccc2OC)ccc1O,3.5,1.0,-7.3,-6.8,30.9*,2.6,43.9*
CC(=O)N1N=C(c2cccc(O)c2)CC1c1cccs1 (configuration not stated),0.4,-1.9,3.8,1.6,35.6*,6.4,-4.1
O=C(O)c1ccc(S(=O)(=O)c2ccc3c(c2)C(=O)N(c2ccc(O)cc2)C3=O)cc1,14.4,19.2,-1.6,7.6,91.9*,11.2,-17.6
CCOC(=O)[C@]12CCCC=C1N(Cc1ccc(OC)cc1)C(=O)[C@@H]2CC(=O)N1CCN(C(=O)C2CC2)CC1,x,0.7,x,6.3,0.9,x,x
c1ccc2sc(NN=C3CCCCCC3)nc2c1,12.1,2.7,13.8,2.2,35.6*,-1.8,30.0*
CCCCCCCCN1C(=O)[C@@H](CC(=O)N2CCC(c3ccccc3)CC2)C[C@@]2(C(=O)OC)C1=C[C@H](C(C)C)O[C@@H]2C1CC1,x,4.3,x,2.4,7.8,x,x
COc1ccc(CCC(=O)OCc2csc(CC(=O)Nc3ccccc3C)n2)cc1,-10.1,-3.2,-6.1,-4.3,35.7*,1.0,18.5
CCCCCC[C@@H](CN(CCCC)S(C)(=O)=O)c1ccccc1,x,1.5,x,-1.5,-8.2,x,x
CC(C)(C)c1ccc(S(=O)(=O)/N=C2\C=C(NS(=O)(=O)c3ccccc3)C(=O)c3ccccc32)cc1,13.5,-5.9,14.6,6.4,36.2*,-1.9,59.9*
Cc1cccn2c(=O)c(/C=C(\C#N)S(=O)(=O)c3ccccc3)c(N3CCN(C)CC3)nc12,-6.5,4.8,37.3,0.9,-1.3,1.5,x
O=C(Nc1ccc(F)cc1)OCc1cn(Cc2cc(F)ccc2F)nn1,x,3.4,x,-4.4,-4.3,x,x
COc1ccc(OCC(=O)Nc2nc3ccccc3[nH]2)cc1,-3.7,-2.9,-12.6,-12.3,39.3*,2.6,39.0*
COc1cc(OC)cc(C(=O)Nc2nc3ccccc3[nH]2)c1,-6.3,-5.2,-6.2,0.7,35.6*,4.3,30.9*
COc1cccc2c(NCc3ccccc3)nc(-n3c(N)nc4ccccc43)nc12,x,-3.5,x,6.7,37.1*,x,20.5
O=C1NC(Cc2cnc[nH]2)C(=O)N2CCCC12 (configuration not stated),x,6.6,x,-11.3,0.0,0.8,x
